ADAM17 inh: ADAM17 inhibition, QFRET primary screen | P78536 | 370,000 tested, 0.83% active | recombinant ADAM17, EDANS/DABCYL FRET peptide cleavage | AID 720648 | inhibition, % at 6.95 µM;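 active means inhibition above the mean of compounds lying between control limits plus 3 SD, set per campaign, cut at about 8.5% in these data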;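 further: 0% = DMSO-only wells as the low control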
Target sequence (P78536 215-824 limits assumed): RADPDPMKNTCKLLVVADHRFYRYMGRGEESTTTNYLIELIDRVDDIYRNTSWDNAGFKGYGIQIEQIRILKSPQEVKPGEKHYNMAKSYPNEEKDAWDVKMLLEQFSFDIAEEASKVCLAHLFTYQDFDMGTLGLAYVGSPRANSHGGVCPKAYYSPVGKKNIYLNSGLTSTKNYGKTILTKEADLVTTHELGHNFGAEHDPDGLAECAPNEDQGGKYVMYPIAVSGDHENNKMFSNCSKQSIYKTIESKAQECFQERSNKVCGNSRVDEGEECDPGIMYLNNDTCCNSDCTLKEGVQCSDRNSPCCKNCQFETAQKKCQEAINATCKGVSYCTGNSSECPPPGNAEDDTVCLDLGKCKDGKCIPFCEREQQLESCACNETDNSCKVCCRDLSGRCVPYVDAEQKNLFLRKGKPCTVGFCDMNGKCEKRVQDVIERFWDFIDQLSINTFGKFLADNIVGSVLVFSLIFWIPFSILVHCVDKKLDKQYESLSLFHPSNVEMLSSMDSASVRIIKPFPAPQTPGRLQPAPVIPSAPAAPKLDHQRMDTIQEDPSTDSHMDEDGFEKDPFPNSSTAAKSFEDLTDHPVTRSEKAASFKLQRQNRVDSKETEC
CaV13 ICDI inh: Primary screen for inhibitors of IQ motif and Ca2+-dependent inactivation inhibitor domain binding in CACNA1D, Förster resonance energy transfer in living cells, … | HEK cells, CFP/YFP FRET ICDI-IQ, plate reader, 10 min; percent FRET-ratio fall versus neutral wells | inhibition, % at 12.3 µM | 340,000 tested, 0.098% active | AID 743397;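 active means mean replicate inhibition of at least 30% and at least 1% of replicates passing that level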;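 further: 0% = median of the neutral control wells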
ADAM10 inh: inhibitors of human ADAM10; O14672; recombinant ADAM10, EDANS/DABCYL FRET peptide cleavage, 3 h; inhibition, % at 7 µM; 370,000 tested, 0.62% active; AID 720582;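 active means inhibition above a per-campaign cutoff equal to the mean of compounds falling between control-based bounds plus 3 SD, cut at about 20% in these data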;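 further: 0% = DMSO wells while the 100% control is not disclosed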
Arrestin-AP2 inh: blocks beta-arrestin peptide binding to AP2 adaptin. 340,000 tested, 0.31% active. inhibition, % at 10 µM. FITC-arrestin peptide / GST-AP2 beads, flow cytometry; AP2 beta2 appendage carries R879A mutation. AID 504490;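 active means inhibition above a set limit, near 3 SD of compounds lacking own fluorescence, cut at about 54% in these data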;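 further: plate controls were DMSO wells for no effect and 5 µM unlabelled arrestin peptide for full effect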
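System: GST-AP2 R879A glutathione beads; medium: PBS, Tween 20 0.05%, BSA 0.1%; reagent: fluorescein-tagged arrestin peptide at 50 nM final; schedule: pre-incubation 12 min, peptide binding 1 h, room temperature; detection: flow cytometry, FL1 (488/535 nm); read-out: inhibition as reduced fluorescein signal on beads, percent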
CendR NRP1 mod: modulators of CendR peptide binding to human neuropilin-1. FAM-RPARPAR peptide binding to NRP-1, fluorescence polarization. AID 602438. O14786. 360,000 tested, 0.85% active. inhibition, % at 25 µM;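 active means inhibition or corrected inhibition above about 18%, plus a signal ratio from 0.5 to 1.5, limit read from the data, passing the limit was not always enough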
FAS-TE inh: blocks the thioesterase domain of human fatty acid synthase | P49327 | recombinant FAS-TE, OMFH fluorogenic substrate, fluorescence endpoint | inhibition, % at 15 µM | 360,000 tested, 0.67% active;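 active means compounds whose normalised, plate-corrected inhibition of enzyme fluorescence in the single-dose primary screen is 50% or more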;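 further: 0% = DMSO with enzyme and 100% = substrate without enzyme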
ADAM10 confirm: confirmation of inhibitors of human ADAM10; shares compounds with ADAM10 inh; ADAM10 QFRET peptide cleavage, EDANS fluorescence; inhibition, % at 6.95 µM; 2,100 tested, 1% active; AID 743208;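 active means inhibition above about 20% chosen separately for each screening run, limit read from the data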;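 further: 0% = DMSO wells and 100% = marimastat wells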
ADAM17 counter: inhibits human ADAM17 in ADAM10 exosite counter-screen; shares compounds with ADAM10 inh; ADAM17 QFRET peptide cleavage, EDANS fluorescence; inhibition, % at 6.95 µM; 2,100 tested, 0.5% active;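 active means mean triplicate inhibition above the solvent-only control wells' mean plus 3 SD, cut at about 12% in these data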;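 further: 0% = DMSO wells and 100% = marimastat wells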
* = called active by the depositor; i = inactive; / = no result shown. Rows were chosen to be rich in hits. Some 2.9% of all compounds tested hit in one or more screens of this group.

SMILES | ADAM17 inh | CaV13 ICDI inh | ADAM10 inh | Arrestin-AP2 inh | CendR NRP1 mod | FAS-TE inh | ADAM10 confirm | ADAM17 counter
CCN(c1ccc(OC)cc1)S(=O)(=O)N1CCCC(C(=O)NC(C)c2ccccc2)C1 (centres undefined) | -1.8 | -3.9 | 70.2* | / | -6.6 | 7.9 | 3.6 | 0.7
CC1COc2c3ccccc3nn21 (centres undefined) | -6.9 | -10.5 | -21.6 | / | -12.0 | -12.3 | / | /
Cc1ccc(NC(=O)CN(C)C(=O)/C=C/c2ccc3c(c2)OCO3)cc1 | -28.3 | -1.7 | -80.2 | -8.2 | -2.3 | 13.7 | / | /
CCSc1nc2ccccc2n1Cc1ccccc1F | -4.5 | -5.2 | -1.0 | 29.2 | 17.0 | 6.4 | / | /
O=[N+]([O-])c1ccc(Nc2ccccc2O)c2nonc12 | 4.1 | -3.7 | 20.5* | -3.8 | -7.5 | -3.7 | 0.1 | -0.4
CN(CC(=O)Nc1ccc(Cl)c(C(F)(F)F)c1)C(=O)Cc1c[nH]c2ccccc12 | -4.1 | -6.6 | 25.1* | 5.8 | -2.7 | 22.0 | 1.4 | 0.1
CCOc1ccc(NC(=O)CN(C)C(=O)Cc2c[nH]c3ccccc23)cc1OCC | -8.0 | -6.1 | -16.6 | -8.5 | -14.3 | -6.6 | / | /
COc1cc(C(O)c2nc(-c3cc(F)cc(F)c3)cs2)ccc1F (centres undefined) | 7.6 | -5.7 | 17.6 | / | 5.9 | 24.7 | / | /
Nc1c(-c2ccccc2)cnn1-c1cccc(C(F)(F)F)c1 | 0.3 | / | 4.3 | -75.9 | -3.7 | 4.9 | / | /
CCOc1cc(S(=O)(=O)Nc2ccc(CC)cc2)ccc1Cl | 6.0 | -4.1 | 24.9* | -6.3 | 4.2 | 39.7 | 4.1 | 0.8
COc1ccccc1NC(=O)C(Sc1ccccc1)c1ccccc1 (centres undefined) | 4.1 | -2.3 | 4.4 | 1.9 | -6.4 | 21.8 | / | /
Cc1ccc(C(=O)c2ccccc2C(=O)OCC(=O)Nc2cccc([N+](=O)[O-])c2)cc1 | 6.6 | -7.6 | 27.1* | 12.7 | -4.7 | 33.7 | 6.2 | 1.2
CCN1C(=O)[C@@H]2[C@@H](c3ccc(-c4ccc(Cl)c(Cl)c4)c(OC)c3)N3CCC[C@@]3(C(=O)OC)[C@@H]2C1=O | 5.9 | -5.2 | 14.6 | / | -6.4 | 34.6 | / | /
COC(=O)[C@]12C[C@H](CC(=O)N3CCSCC3)C(=O)N(Cc3ccc4c(c3)OCO4)C1=C[C@H](C(C)(C)C)O[C@@H]2C | -1.7 | -9.2 | -2.0 | / | / | / | / | /
Cc1occc1C(=O)N/N=C/c1ccc(OCc2ccccc2)cc1 | 0.8 | -4.9 | 20.7* | 48.6 | 3.3 | 32.7 | 0.2 | 0.1
Cc1ccc(Sc2ncccc2COC(=O)Nc2ccccc2)cc1 | 7.7 | / | 21.8* | 13.5 | -14.6 | 19.7 | 6.2 | 2.5
CC(Nc1nc(-c2ccccc2)nc2ccccc12)c1ccccc1 (centres undefined) | 11.3* | -6.5 | 29.1* | -3.1 | -0.1 | 29.6 | 9.1 | 3.0
Cc1ccc(OCCOc2ccc(Cl)cc2Cl)c(Br)n1 | 4.4 | / | 13.1 | / | / | / | / | /
O=c1c(Cc2ccc(Cl)cc2)c(O)ccn1Cc1cccc(Cl)c1 | -1.7 | -4.0 | 3.2 | 6.9 | -1.3 | 10.0 | / | /
Cc1sc2nc(-c3ccco3)oc(=O)c2c1C | 0.0 | -5.7 | 10.1 | -4.4 | -20.3 | 29.1 | / | /
CCOC(=O)c1c(C)oc2ccc(NS(=O)(=O)c3cccs3)cc12 | 5.1 | -8.2 | 20.8* | 0.7 | -4.6 | 8.7 | 5.3 | 1.0
COc1ccc(C=O)cc1-c1cc(C(C)=O)c2n(c1=O)CCC2 | -1.3 | / | -3.5 | / | / | / | / | /
N#C/C(=C\c1ccc(O)c([N+](=O)[O-])c1)c1nc2ccccc2s1 | -0.5 | -19.9 | 0.7 | 4.8 | -126.8 | 19.7 | / | /
CN1CCC(C)(C(=O)Nc2ccc3c(c2)OCCO3)C1 (centres undefined) | -4.7 | -6.4 | -12.0 | / | 6.4 | -7.5 | / | /
COc1ccc(-c2cc(CNc3nc(NCc4ccccc4OC)nc4ccsc34)on2)cc1 | 0.1 | -3.4 | -7.5 | / | 7.1 | 13.7 | / | /
SMILES | ADAM17 inh | CaV13 ICDI inh | ADAM10 inh | Arrestin-AP2 inh | CendR NRP1 mod | FAS-TE inh | ADAM10 confirm | ADAM17 counter
Cc1cc(C(=O)OC(C(=O)Nc2ccc(C)c(Cl)c2)c2ccccc2)c(C)o1 (centres undefined) | 7.4 | -4.1 | 22.3* | 39.2 | -9.8 | 19.3 | 5.0 | 3.3
CC1(Cc2ccc(Cl)c(Cl)c2)C(=O)Nc2ccc(S(=O)(=O)NC3CCCCC3)cc21 (centres undefined) | 7.7 | -12.1 | 20.2* | / | -0.3 | 39.5 | 12.9 | 3.4
O=C(CCC(=O)N1CCN(S(=O)(=O)c2ccc(Cl)cc2)CC1)Nc1ccc2ccccc2c1 | 6.2 | -4.3 | 22.3* | -7.7 | 9.6 | 26.0 | 4.5 | 1.6
COC(=O)c1cn[nH]c1NC(=S)Nc1ccccc1C | 6.7 | -8.0 | 25.1* | 19.4 | 3.4 | -158.7 | 2.5 | 2.5
CC(C)Oc1ccc(S(=O)(=O)N2CCOCC2)cc1NC(=O)CC1CC2CCC1C2 (centres undefined) | -5.1 | -12.8 | -5.3 | / | 2.9 | 1.8 | / | /
O=C(Cc1ccc([N+](=O)[O-])cc1)N1CCc2ccccc2C1 | 1.6 | -19.1 | -7.1 | 0.0 | 2.7 | 25.8 | / | /
CC(Oc1cc2oc(=O)c3c(c2cc1Cl)CCC3)C(=O)NCc1ccccn1 (centres undefined) | -13.4 | -2.7 | -47.9 | -11.3 | 11.3 | -2.4 | / | /
Cc1noc(NS(=O)(=O)c2ccc(NC(=O)/C=C/c3ccc(Br)cc3)cc2)c1C | -1.9 | / | 21.8* | 9.3 | -8.1 | -1.3 | -0.1 | -0.3
O=C1N[C@@H](Cc2ccccc2)COC(=O)[C@H](Cc2ccc(F)cc2)C/C=C\C[C@H]1CC(=O)N(CCO)Cc1ccccc1 | 3.9 | -5.9 | 9.4 | 15.3 | -5.6 | 17.5 | / | /
Cc1ccnc(NS(=O)(=O)c2cccc3nsnc23)c1 | -0.5 | -5.2 | 20.4* | 4.3 | -12.1 | -2.8 | 1.6 | 1.4
O=C(CCN1CCN(c2ccccc2)CC1)NNC(=S)Nc1ccccc1Cl | 15.0* | -2.6 | 20.7* | -9.0 | -10.1 | -2.6 | 0.8 | 1.0
CC(C)n1nccc1N(Cc1ccc(Br)cc1)S(=O)(=O)c1ccccc1 | 2.7 | -6.4 | 14.8 | 4.9 | 7.5 | 24.6 | / | /
O=C(COc1ccc(Cl)cc1Cl)OCC(=O)N1CCCc2ccccc21 | 7.6 | -3.9 | 20.6* | 4.0 | 2.8 | 37.1 | 3.8 | 0.3

Compound activity deposited in PubChem BioAssay by several laboratories.
